# Measured values reported in ChEMBL document CHEMBL4689842, “EUbOPEN Chemogenomics Library wave 1” (2021).
# Where “and” joins values, the source holds several entries; their conditions need not be identical. Equal values may be shown once.
# System: HEK-293T
# Assay: Multiplex assay against HEK293T;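 as to Population Tubulin-Different-Phenotype (%): share of the cells with healthy nuclei that show this phenotype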
# Type: toxicity, cell-based
# Conditions: human
# Procedure, shortened: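 Per cents of healthy-nucleus cells form the tubulin, mitochondrial-mass and membrane-permeability phenotype values. Live cells were stained at seeding with Hoechst33342, BioTracker Green Microtubule Cytoskeleton Dye, MitoTracker Red and Annexin V Alexa Fluor 680. After compound addition they were imaged on a CQ1 microscope at 37°C and 5% CO2, and CellPathfinder machine-learning gating split them into Hoechst high-intensity objects or normal cells, normal cells into healthy, pyknosed or fragmented nuclei, and pyknosed cells into mitotic or apoptotic.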
# [1] = 12 h, 1 µM, compound concentration 1 uM, replicate 1
# [2] = 12 h, 1 µM, compound concentration 1 uM, replicate 2
# [3] = 12 h, 10 µM, compound concentration 10 uM, replicate 1
# [4] = 12 h, 10 µM, compound concentration 10 uM, replicate 2
# [5] = 24 h, 1 µM, compound concentration 1 uM, replicate 1
# [6] = 24 h, 1 µM, compound concentration 1 uM, replicate 2
# [7] = 24 h, 10 µM, compound concentration 10 uM, replicate 1
# [8] = 24 h, 10 µM, compound concentration 10 uM, replicate 2
# [9] = 48 h, 1 µM, compound concentration 1 uM, replicate 1
# [10] = 48 h, 1 µM, compound concentration 1 uM, replicate 2
# [11] = 48 h, 10 µM, compound concentration 10 uM, replicate 1
# [12] = 48 h, 10 µM, compound concentration 10 uM, replicate 2
compound,measurement,setting,value
Cl.Oc1ccc2c3c1O[C@H]1c4[nH]c5c(c4C[C@@]4(O)[C@@H](C2)N(CC2CC2)CC[C@]314)C[C@@]1(O)[C@H]2Cc3ccc(O)c4c3[C@@]1(CCN2CC1CC1)[C@H]5O4,Population Apoptotic (%),[1],47%
same,Population Fragmented Nuclei (%),[1],8%
same,Population Healthy Nuclei (%),[1],45%
same,Population Hoechst High Intensity Objects (%),[1],13%
same,Population Membrane Permeable-Phenotype (%),[1],0%
same,Population Mitochondria Different-Phenotype (%),[1],74%
same,Population Mitotic Cells (%),[1],52%
same,Population Normal (%),[1],86%
same,Population Pyknosed Nuclei (%),[1],45%
same,Population Tubulin-Different-Phenotype (%),[1],46%
same,Total Cell Count,[1],294
same,Population Apoptotic (%),[2],10%
same,Population Fragmented Nuclei (%),[2],4%
same,Population Healthy Nuclei (%),[2],38%
same,Population Hoechst High Intensity Objects (%),[2],5%
same,Population Membrane Permeable-Phenotype (%),[2],8%
same,Population Mitochondria Different-Phenotype (%),[2],10%
same,Population Mitotic Cells (%),[2],89%
same,Population Normal (%),[2],94%
same,Population Pyknosed Nuclei (%),[2],56%
same,Population Tubulin-Different-Phenotype (%),[2],12%
same,Total Cell Count,[2],128
same,Population Apoptotic (%),[3],40%
same,Population Fragmented Nuclei (%),[3],7%
same,Population Healthy Nuclei (%),[3],49%
same,Population Hoechst High Intensity Objects (%),[3],12%
same,Population Membrane Permeable-Phenotype (%),[3],3%
same,Population Mitochondria Different-Phenotype (%),[3],79%
same,Population Mitotic Cells (%),[3],59%
same,Population Normal (%),[3],87%
same,Population Pyknosed Nuclei (%),[3],43%
same,Population Tubulin-Different-Phenotype (%),[3],33%
same,Total Cell Count,[3],253
same,Population Apoptotic (%),[4],7%
same,Population Fragmented Nuclei (%),[4],5%
same,Population Healthy Nuclei (%),[4],45%
same,Population Hoechst High Intensity Objects (%),[4],2%
same,Population Membrane Permeable-Phenotype (%),[4],6%
same,Population Mitochondria Different-Phenotype (%),[4],27%
same,Population Mitotic Cells (%),[4],92%
same,Population Normal (%),[4],97%
same,Population Pyknosed Nuclei (%),[4],48%
same,Population Tubulin-Different-Phenotype (%),[4],22%
same,Total Cell Count,[4],294
same,Population Apoptotic (%),[5],43%
same,Population Fragmented Nuclei (%),[5],11%
same,Population Healthy Nuclei (%),[5],38%
same,Population Hoechst High Intensity Objects (%),[5],12%
same,Population Membrane Permeable-Phenotype (%),[5],0%
same,Population Mitochondria Different-Phenotype (%),[5],61%
same,Population Mitotic Cells (%),[5],56%
same,Population Normal (%),[5],87%
same,Population Pyknosed Nuclei (%),[5],50%
same,Population Tubulin-Different-Phenotype (%),[5],37%
same,Total Cell Count,[5],307
same,Population Apoptotic (%),[6],6%
same,Population Fragmented Nuclei (%),[6],7%
same,Population Healthy Nuclei (%),[6],53%
same,Population Hoechst High Intensity Objects (%),[6],4%
same,Population Membrane Permeable-Phenotype (%),[6],8%
same,Population Mitochondria Different-Phenotype (%),[6],13%
same,Population Mitotic Cells (%),[6],93%
same,Population Normal (%),[6],95%
same,Population Pyknosed Nuclei (%),[6],39%
same,Population Tubulin-Different-Phenotype (%),[6],26%
same,Total Cell Count,[6],164
same,Population Apoptotic (%),[7],35%
same,Population Fragmented Nuclei (%),[7],9%
same,Population Healthy Nuclei (%),[7],58%
same,Population Hoechst High Intensity Objects (%),[7],7%
same,Population Membrane Permeable-Phenotype (%),[7],0%
same,Population Mitochondria Different-Phenotype (%),[7],54%
same,Population Mitotic Cells (%),[7],64%
same,Population Normal (%),[7],92%
same,Population Pyknosed Nuclei (%),[7],32%
same,Population Tubulin-Different-Phenotype (%),[7],30%
same,Total Cell Count,[7],308
same,Population Apoptotic (%),[8],11%
same,Population Fragmented Nuclei (%),[8],4%
same,Population Healthy Nuclei (%),[8],73%
same,Population Hoechst High Intensity Objects (%),[8],3%
same,Population Membrane Permeable-Phenotype (%),[8],4%
same,Population Mitochondria Different-Phenotype (%),[8],17%
same,Population Mitotic Cells (%),[8],88%
same,Population Normal (%),[8],96%
same,Population Pyknosed Nuclei (%),[8],22%
same,Population Tubulin-Different-Phenotype (%),[8],23%
same,Total Cell Count,[8],399
same,Population Apoptotic (%),[9],43%
same,Population Fragmented Nuclei (%),[9],15%
same,Population Healthy Nuclei (%),[9],44%
same,Population Hoechst High Intensity Objects (%),[9],12%
same,Population Membrane Permeable-Phenotype (%),[9],2%
same,Population Mitochondria Different-Phenotype (%),[9],29%
same,Population Mitotic Cells (%),[9],56%
same,Population Normal (%),[9],87%
same,Population Pyknosed Nuclei (%),[9],39%
same,Population Tubulin-Different-Phenotype (%),[9],31%
same,Total Cell Count,[9],368
same,Population Apoptotic (%),[10],10%
same,Population Fragmented Nuclei (%),[10],6%
same,Population Healthy Nuclei (%),[10],77%
same,Population Hoechst High Intensity Objects (%),[10],3%
same,Population Membrane Permeable-Phenotype (%),[10],10%
same,Population Mitochondria Different-Phenotype (%),[10],7%
same,Population Mitotic Cells (%),[10],89%
same,Population Normal (%),[10],96%
same,Population Pyknosed Nuclei (%),[10],15%
same,Population Tubulin-Different-Phenotype (%),[10],23%
same,Total Cell Count,[10],260
same,Population Apoptotic (%),[11],29%
same,Population Fragmented Nuclei (%),[11],10%
same,Population Healthy Nuclei (%),[11],69%
same,Population Hoechst High Intensity Objects (%),[11],9%
same,Population Membrane Permeable-Phenotype (%),[11],2%
same,Population Mitochondria Different-Phenotype (%),[11],23%
same,Population Mitotic Cells (%),[11],70%
same,Population Normal (%),[11],90%
same,Population Pyknosed Nuclei (%),[11],19%
same,Population Tubulin-Different-Phenotype (%),[11],21%
same,Total Cell Count,[11],462
same,Population Apoptotic (%),[12],14%
same,Population Fragmented Nuclei (%),[12],5%
same,Population Healthy Nuclei (%),[12],83%
same,Population Hoechst High Intensity Objects (%),[12],2%
same,Population Membrane Permeable-Phenotype (%),[12],3%
same,Population Mitochondria Different-Phenotype (%),[12],5%
same,Population Mitotic Cells (%),[12],85%
same,Population Normal (%),[12],97%
same,Population Pyknosed Nuclei (%),[12],10%
same,Population Tubulin-Different-Phenotype (%),[12],16%
same,Total Cell Count,[12],731
C[C@H]1Oc2cc(cnc2N)-c2c(nn(C)c2C#N)CN(C)C(=O)c2ccc(F)cc21 [LORLATINIB],Population Apoptotic (%),[1],21% and 18%
same,Population Fragmented Nuclei (%),[1],16% and 9%
same,Population Healthy Nuclei (%),[1],66% and 76%
same,Population Hoechst High Intensity Objects (%),[1],11% and 7%
same,Population Membrane Permeable-Phenotype (%),[1],7% and 4%
same,Population Mitochondria Different-Phenotype (%),[1],3% and 5%
same,Population Mitotic Cells (%),[1],78% and 81%
same,Population Normal (%),[1],88% and 92%
same,Population Pyknosed Nuclei (%),[1],17% and 14%
same,Population Tubulin-Different-Phenotype (%),[1],2% and 3%
same,Total Cell Count,[1],529 and 617
same,Population Apoptotic (%),[2],5% and 14%
same,Population Fragmented Nuclei (%),[2],6% and 7%
same,Population Healthy Nuclei (%),[2],87%
same,Population Hoechst High Intensity Objects (%),[2],2%
same,Population Membrane Permeable-Phenotype (%),[2],3% and 1%
same,Population Mitochondria Different-Phenotype (%),[2],7% and 6%
same,Population Mitotic Cells (%),[2],94% and 85%
same,Population Normal (%),[2],97%
same,Population Pyknosed Nuclei (%),[2],6% and 5%
same,Population Tubulin-Different-Phenotype (%),[2],9%
same,Total Cell Count,[2],1515 and 1456
same,Population Apoptotic (%),[5],18% and 15%
same,Population Fragmented Nuclei (%),[5],12% and 7%
same,Population Healthy Nuclei (%),[5],75% and 82%
same,Population Hoechst High Intensity Objects (%),[5],3% and 4%
same,Population Membrane Permeable-Phenotype (%),[5],10% and 9%
same,Population Mitochondria Different-Phenotype (%),[5],2% and 5%
same,Population Mitotic Cells (%),[5],81% and 84%
same,Population Normal (%),[5],96% and 95%
same,Population Pyknosed Nuclei (%),[5],12% and 9%
same,Population Tubulin-Different-Phenotype (%),[5],5% and 4%
same,Total Cell Count,[5],614 and 730
same,Population Apoptotic (%),[6],3% and 7%
same,Population Fragmented Nuclei (%),[6],14% and 18%
same,Population Healthy Nuclei (%),[6],80% and 78%
same,Population Membrane Permeable-Phenotype (%),[6],8% and 3%
same,Population Mitochondria Different-Phenotype (%),[6],1%
same,Population Mitotic Cells (%),[6],96% and 92%
same,Population Pyknosed Nuclei (%),[6],4% and 3%
same,Population Tubulin-Different-Phenotype (%),[6],9% and 3%
same,Total Cell Count,[6],2424 and 2417
